This is a sample that favours compounds with a hit; in the whole collection about 2.1% have one here.
PKD1 kinase inh – inhibitors of human PKD1 kinase. PKD1 kinase fluorescence polarization assay. hit rate 0.056% among 200,000. Q15139. inhibition, % (no concentration beside the values); in the data active means inhibition above about 50%
Ins promoter up – MIN6 insulin promoter up-regulation; z-score at 5 µM; hit rate 0.3% among 190,000; MIN6 insulin promoter-GFP reporter, high-content imaging; stronger effect = higher value;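 active means z-score above 3 at 5 µM with at least 500 cells counted in the well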
Arbovirus inh – antivirals against arbovirus infection. inhibition, % at 10 µM. hit rate 0.37% among 200,000. arbovirus infection cell-based antiviral screen; in the data active means inhibition above about 30%
Autophagy mod – modulators of autophagy | calls only at 10 µM (by protocol) | hit rate 0.98% among 190,000 | MEF GFP-LC3 puncta imaging; test concentration mostly 10 µM | AID 463193;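 active means percentage of spot-positive cells more than 3 SD above its plate mean, without a fluorescence outlier flag or 80% toxicity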;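 further: spot-positive cell cutoff set from DMSO-treated cells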
RBBP9 inhibitor – blocks human serine hydrolase RBBP9 | inhibition, % at 7.94 µM | hit rate 0.2% among 220,000 | O75884 | recombinant RBBP9, FP-Rh probe fluorescence polarization;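 active means inhibition above the campaign mean of all tested compounds plus 3 SD, cut at about 14% in these data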;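 further: plate controls were DMSO wells with RBBP9 for no effect and wells lacking RBBP9 protein for full effect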
Target sequence (O75884 whole entry, looked up): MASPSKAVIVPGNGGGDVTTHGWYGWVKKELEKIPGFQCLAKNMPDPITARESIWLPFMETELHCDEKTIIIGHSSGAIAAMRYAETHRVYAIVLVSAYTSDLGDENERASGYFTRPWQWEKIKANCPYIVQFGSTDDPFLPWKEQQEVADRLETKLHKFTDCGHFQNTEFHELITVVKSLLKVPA
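Test system – recombinant human RBBP9 · Input – RBBP9 2.5 µM in dispensing solution, pre-mixing · Medium – Tris buffer pH 8.0, NaCl, Pluronic · Schedule – preincubation 30 min plus labeling 45 min at 25 °C · Measured by – fluorescence polarization · Measure – % inhibition · Controls – DMSO and no-protein wells · Replicates – one well per compound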
Insulin prom inh – TRM-6 insulin promoter activity inhibition. TRM-6 cells, insulin promoter-eGFP reporter, imaging; reporter expression induced with tamoxifen. inhibition, % at 2 µM. hit rate 0.9% among 130,000. AID 1273;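 active means inhibition above the mean plus 3 SD, with well images judged a real hit on visual review, cut at about 60% in these data, passing the limit was not always enough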
The depositor's hits bear a star; i = inactive; / = no result given; + = active, no number.

SMILES	PKD1 kinase inh	Ins promoter up	Arbovirus inh	Autophagy mod	RBBP9 inhibitor	Insulin prom inh
c1cc(CNc2ccc3c(c2)OCO3)ccn1	-5	/	-11	i	3	35
CCOc1ccc(-n2c(C)cc(C(=O)CCl)c2C)cc1	6	-2.7	-21	+	-9	/
CCCCC(=O)c1ccc(O)cc1O	1	/	4	+	-2	13
Cc1ccc(N2C(=O)/C(=C\c3ccc(C(C)C)cc3)N=C2SC2CCOC2=O)cc1 (stereo not given)	3	1.4	39*	i	-8	/
CCOc1ccc2nc(N3C(=O)CNC3=S)sc2c1	/	/	/	/	-13	/
Cc1ccc(/C=N/Nc2ccc3ccccc3n2)o1	-4	-3.2	23	i	1	/
CO/N=C(/CS(=O)Cc1ccc(Cl)cc1)c1ccc(Cl)cc1 (stereo not given)	-11	0.21	3	i	-5	/
CCc1ccc(OCC(=O)NCCN(C)C)c(Br)c1	0	/	7	i	11	-21
COc1ccccc1C(=O)N=Nc1c(O)[nH]c2ccc([N+](=O)[O-])cc12	-4	-0.61	-8	+	10	-111
COCCn1c(C)cc(C(=O)CSc2cc(C)c3ccccc3n2)c1C	-6	-0.89	31*	i	-5	/
CN(C)c1ccc(S(=O)(=O)c2ccc(Cl)cc2)cc1	2	0.3	12	i	-1	74*
Cc1noc(/C=C/Nc2ccc(F)cc2F)c1[N+](=O)[O-]	0	-0.48	-26	i	-4	-109
O=C1CSCN1c1ccc(Cl)c(Cl)c1	3	0.44	3	i	-10	26
COc1ccc(-c2[nH]n(-c3ccc([N+](=O)[O-])cc3)c(=O)c2C=NCc2ccc(F)cc2)cc1	-7	-0.15	-18	+	-4	53
Cc1ccc(-c2nnc(Nc3ccc(CC(N)=O)cc3)c3ccccc23)cc1	-3	0	0	i	-5	-35
CCOc1nc(NC(=O)NC(=O)c2ccccc2)nc(-c2ccccc2)n1	-3	-0.2	2	+	4	/
COC(=O)C1=C(C)NC(=O)/C1=C\c1cc(C)n(-c2ccccc2C)c1C	2	-1.7	-4	i	0	71*
CC1(C)Cc2c(sc3c2C2=NCCN2C=N3)CS1	-3	-0.65	1	i	0	87*
O=C(CN1CCN(Cc2ccc3c(c2)OCO3)CC1)Nc1ccc2c(c1)OCO2	-1	1.3	-16	i	-13	-40
O=C(Cc1cccs1)NCc1cn2ccccc2n1	-10	-0.37	-4	i	-10	/
Cc1ccc(NCc2n[nH]c(=S)n2-c2ccccc2)cc1	-3	0.04	6	i	-7	/
Cc1cccc(OCC(=O)Nc2cccc(C(=O)Nc3ccccc3C(=O)O)c2)c1	1	0.6	55*	i	-12	-38
C=CCn1c(N)c(C(=O)NCc2cccnc2)sc1=S	3	-0.69	77*	i	0	11
Cc1nc(Sc2nnnn2C)c2c3c(sc2n1)CCC3	3	-1.3	6	+	3	/
CS(=O)(=O)c1nc(-c2ccc(Br)cc2)cc(-c2ccccc2)c1C#N	-5	/	-31	+	-6	36
SMILES	PKD1 kinase inh	Ins promoter up	Arbovirus inh	Autophagy mod	RBBP9 inhibitor	Insulin prom inh
O=C(CSc1nccc(=O)[nH]1)N1N=C2/C(=C/c3ccco3)CCCC2C1c1ccco1 (stereo not given)	1	2	49*	i	3	/
COc1ccc(NC(=O)c2sc3nc(Cc4ccccc4)cc(C(F)(F)F)c3c2N)cc1OC	-4	-0.33	3	i	-9	-5
COc1ccc(CC(=O)Nc2ccc(-c3noc(-c4cccc(OC)c4)n3)cc2)cc1	-1	/	-18	i	2	/
CC(=O)N1C(C)(C)CC(=NOC(=O)c2ccccc2)CC1(C)C	2	0.33	0	i	-4	8
Cc1cccc(-c2c3c(=O)n(C)c(=O)n(C)c3c3nnc4ccccc4n23)c1	2	/	/	+	9	-42
N=c1n(CCN2CCOCC2)c2ccccc2n1CC(O)COc1ccccc1 (stereo not given)	2	-2.3	14	i	-5	/
CCOC(=O)N1CCN(C(=S)NC2CCCCC2)CC1	-9	/	2	i	-6	/
NC1=NC(=Nc2cccc(S(N)(=O)=O)c2)c2ccccc21	/	-0.01	/	/	-5	/
CC(C)OCc1c(C(=O)Nc2nccs2)oc2ccccc12	4	-0.01	19	i	-1	-58
CCCCSc1nc2c(cnn2-c2ccc(C)c(C)c2)c(=O)[nH]1	3	0.38	-2	+	-2	/
CCc1cc2ccc(C)cc2nc1SCC(=O)N1CCN(C(=O)c2ccco2)CC1	1	-1.4	3	i	0	63
Cc1c(NC(=O)c2cc(-c3ccccc3)on2)c(=O)n(-c2ccccc2)n1C	-13	-0.86	1	i	7	-7
CCc1c(C)sc(NC(=O)c2cc(C)on2)c1C#N	-9	/	-8	i	-3	-3
CC(C)C1S/C(=N/N=C/c2ccco2)NC1=O (stereo not given)	-4	3.2*	2	i	-10	-43
COc1cccc(NC(=O)CSc2nc3ccccc3c(=O)n2Cc2cccs2)c1	-3	/	1	+	-8	-53
Cc1cc(/C=C2\SC(=S)NC2=O)c(C)n1-c1ccc(O)cc1	/	3.7*	/	/	-8	/
O=C(Nc1ccc2c(c1)OCO2)c1cc(C2CC2)on1	-1	2.1	-26	i	5	/
COc1cccc2c(=O)n(CC(=O)Nc3cccc(F)c3)ccc12	16	3.4*	2	i	-6	/
CC(C)(C)Nc1nc(N)nc(Cl)n1	-5	0.34	4	i	-1	/
COc1ccc(-c2nc(C3CCCCC3)no2)cc1OC	0	1.4	35*	i	-1	45
CCCNC(=O)Cc1cc(=O)[nH]c(=O)[nH]1	0	-3	2	/	-8	/
O=C(Cc1cccs1)Nc1cccc(-c2nnc(-c3ccco3)o2)c1	2	-0.46	-1	i	-3	/
O=C(CN(C1CCCCC1)S(=O)(=O)c1ccccc1)NCc1ccco1	-6	/	4	i	-3	-419
COCCN1C(=O)CC(NNC(=O)c2ccc(S(=O)(=O)N3CCCC3)cc2)C1=O (stereo not given)	-1	-0.19	8	i	-10	/
O=C(Nc1ccc2c(c1)CCC2)c1cnn2c1NC(c1ccco1)CC2C(F)(F)F (stereo not given)	-1	0.03	7	+	0	25
Cn1c(=O)c2c(ncn2CC(=O)Nc2ccccc2)n(C)c1=O	-4	-0.77	-2	i	1	21
CCSC1=N/C(=C\c2ccccc2)C(=O)N1c1ccc(OC)cc1	0	0.19	-9	i	-4	33
